The results in this text go back to ChEMBL document CHEMBL3860059, “Design, Synthesis, and Biological Evaluation of First-in-Class Dual Acting Histone Deacetylases (HDACs) and Phosphodiesterase 5 (PDE5) Inhibitors for the Treatment of Alzheimer's Disease” (J Med Chem, 2016).

Data set [1] deals with cGMP-specific 3',5'-cyclic phosphodiesterase (Homo sapiens, UniProt O76074). The data set can be described thus: Inhibition of full length recombinant human N-terminal GST-tagged PDE5A1 expressed in baculovirus infected Sf9 cells using cGMP as substrate after 30 mins by HTRF assay. (In general: Time-resolved FRET reads energy transfer from a long-lived donor to a nearby acceptor.)

The target of a further data set is Histone deacetylase 1 (Homo sapiens, UniProt Q13547). Description: Inhibition of full length recombinant human C-terminal His/Flag-tagged HDAC1 expressed in baculovirus infected Sf9 cells using fluorogenic HDAC substrate after 30 mins by fluorescence analysis. In outline: (§1)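 Full-length human recombinant HDAC1 (0.4 μg/mL final), HDAC2 (1.5 μg/mL), HDAC3/NCOR2 (0.1 μg/mL) or HDAC6 (3.6 μg/mL) with 10 μM fluorogenic acetyl-lysine substrate and 0.1 mg/mL BSA, 1% DMSO, 30 min at 37 °C; lysine developer 20 min at room temperature; fluorescence ex 355/em 460 nm. Vehicle = positive control, no enzyme = negative; IC50 from curve fit.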

For another data set, the target named is Histone deacetylase 2 (Homo sapiens, UniProt Q92769). The data set can be described thus: Inhibition of full length recombinant human C-terminal His-tagged HDAC2 expressed in baculovirus infected Sf9 cells using fluorogenic HDAC substrate after 30 mins by fluorescence analysis. In outline: as §1
Data set [2] addresses T1, Protein deacetylase HDAC6 (Homo sapiens, UniProt Q9UBN7).
T1 sequence (Q9UBN7 whole entry): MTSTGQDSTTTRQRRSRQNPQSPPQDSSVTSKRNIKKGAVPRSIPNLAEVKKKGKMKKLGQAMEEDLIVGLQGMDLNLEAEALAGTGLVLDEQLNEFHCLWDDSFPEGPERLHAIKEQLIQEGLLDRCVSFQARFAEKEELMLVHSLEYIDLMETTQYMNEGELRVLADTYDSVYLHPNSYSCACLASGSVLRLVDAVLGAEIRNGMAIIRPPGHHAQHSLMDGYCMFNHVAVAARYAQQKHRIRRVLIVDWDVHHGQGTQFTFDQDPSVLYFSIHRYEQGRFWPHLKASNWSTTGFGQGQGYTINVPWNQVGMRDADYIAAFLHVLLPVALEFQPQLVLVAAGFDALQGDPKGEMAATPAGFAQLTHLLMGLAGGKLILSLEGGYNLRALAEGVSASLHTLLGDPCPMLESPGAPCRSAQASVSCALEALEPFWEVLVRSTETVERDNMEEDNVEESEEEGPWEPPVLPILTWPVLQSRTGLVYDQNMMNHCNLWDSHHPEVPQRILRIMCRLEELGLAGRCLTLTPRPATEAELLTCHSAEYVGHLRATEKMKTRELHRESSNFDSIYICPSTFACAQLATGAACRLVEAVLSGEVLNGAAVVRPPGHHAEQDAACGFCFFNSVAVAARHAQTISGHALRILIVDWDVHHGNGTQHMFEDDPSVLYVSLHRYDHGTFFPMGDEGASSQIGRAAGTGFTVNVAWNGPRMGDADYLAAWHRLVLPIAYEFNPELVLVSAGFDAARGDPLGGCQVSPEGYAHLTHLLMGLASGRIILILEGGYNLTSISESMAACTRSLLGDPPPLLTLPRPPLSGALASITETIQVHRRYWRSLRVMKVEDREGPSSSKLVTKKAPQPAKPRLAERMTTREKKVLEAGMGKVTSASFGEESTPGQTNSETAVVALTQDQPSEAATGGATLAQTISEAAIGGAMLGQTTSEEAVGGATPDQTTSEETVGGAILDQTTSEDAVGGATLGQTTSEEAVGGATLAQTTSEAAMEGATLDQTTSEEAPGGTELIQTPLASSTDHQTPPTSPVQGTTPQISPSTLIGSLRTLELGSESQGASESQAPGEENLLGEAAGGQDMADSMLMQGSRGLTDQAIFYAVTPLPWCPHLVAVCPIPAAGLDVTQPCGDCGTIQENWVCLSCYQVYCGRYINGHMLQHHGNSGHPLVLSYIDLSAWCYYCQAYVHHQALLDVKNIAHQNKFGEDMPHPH
Description: Inhibition of full length recombinant human N-terminal GST tagged HDAC6 expressed in baculovirus infected Sf9 cells using fluorogenic HDAC substrate after 30 mins by fluorescence analysis. Put shortly:
as §1

Data set [3] is described as follows: Selectivity ratio of pLC50 for mouse primary glial cells to pLC50 for human THLE2 cells. Format: ADME, cell-based. The settings on record: mouse primary glial cells versus THLE2 cells.
Data set [4] in a line: Passive membrane permeability of the compound at 50 uM after 18 hrs by PAMPA. The format is ADME. To be noted: read-out: Peff. In outline: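 PAMPA: 50 μM donor solution in PBS/EtOH 70:30 over PVDF membrane precoated with PBL/dodecane (20 mg/mL); PBS/EtOH acceptor; 18 h at 20 °C without shaking; duplicates; donor and acceptor concentrations by UV absorbance corrected against vehicle.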

The nature of data set [5]: Selectivity ratio of pIC50 for full length recombinant human N-terminal GST tagged HDAC6 expressed in baculovirus infected Sf9 cells to pIC50 for full length recombinant human C-terminal His/Flag-tagged HDAC1 expressed in baculovirus infected Sf9 cells.
Data set [6] is described as follows: Cytotoxicity against human THLE2 cells assessed as reduction in cell viability after 72 hrs by ATP Vialight assay. The settings on record: read-out: LC50. Format: toxicity, cell-based, THLE-2. In outline:
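Immortalized human liver THLE-2 cells in BEGM with 0.7 μg/mL phosphoethanolamine, 0.5 ng/mL EGF, antibiotics and 10% FBS, seeded at 10,000 cells/well and left 24 h at 37 °C. Compounds were added at final 0–100 μM in 1% DMSO for 72 h. Cellular ATP was read by luminescence after 45 min lysis.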

Sequence of Histone deacetylase 2 (Q92769 whole entry): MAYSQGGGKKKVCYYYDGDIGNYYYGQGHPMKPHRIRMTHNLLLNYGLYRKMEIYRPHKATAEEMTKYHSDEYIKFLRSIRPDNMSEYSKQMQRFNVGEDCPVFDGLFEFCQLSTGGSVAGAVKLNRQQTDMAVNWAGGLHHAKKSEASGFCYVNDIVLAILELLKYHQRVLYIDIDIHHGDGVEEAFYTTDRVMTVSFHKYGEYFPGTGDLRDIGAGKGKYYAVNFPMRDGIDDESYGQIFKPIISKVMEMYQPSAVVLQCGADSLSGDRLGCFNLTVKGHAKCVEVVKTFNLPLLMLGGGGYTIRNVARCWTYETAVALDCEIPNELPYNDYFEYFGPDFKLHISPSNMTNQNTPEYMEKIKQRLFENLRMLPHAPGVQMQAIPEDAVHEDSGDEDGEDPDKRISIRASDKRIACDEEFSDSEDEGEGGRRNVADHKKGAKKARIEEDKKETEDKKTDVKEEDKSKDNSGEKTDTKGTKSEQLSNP
Sequence of Histone deacetylase 1 (Q13547 whole entry): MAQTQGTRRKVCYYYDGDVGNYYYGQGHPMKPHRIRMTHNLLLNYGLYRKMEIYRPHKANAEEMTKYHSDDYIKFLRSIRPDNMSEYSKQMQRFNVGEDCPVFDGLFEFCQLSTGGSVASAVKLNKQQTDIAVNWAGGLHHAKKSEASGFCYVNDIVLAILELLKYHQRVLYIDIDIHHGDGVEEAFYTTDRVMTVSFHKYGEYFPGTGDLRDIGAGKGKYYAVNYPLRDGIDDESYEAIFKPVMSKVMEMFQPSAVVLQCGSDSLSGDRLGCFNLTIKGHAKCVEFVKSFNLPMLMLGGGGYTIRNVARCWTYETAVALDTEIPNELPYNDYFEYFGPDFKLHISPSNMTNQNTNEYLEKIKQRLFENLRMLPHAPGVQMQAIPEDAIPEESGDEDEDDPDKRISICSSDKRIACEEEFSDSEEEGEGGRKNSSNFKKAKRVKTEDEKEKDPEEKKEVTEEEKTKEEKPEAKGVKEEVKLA

With `CCCc1nn(C)c2c(=O)[nH]c(-c3cc(NC4CCN(c5ccc(C(=O)NO)cc5)CC4)ccc3OCC)nc12`, the IC50 (as a rule, the concentration that inhibits the measured activity by half) in data set [1] was 0.02 µM; at Histone deacetylase 1, 7.81 µM; on Histone deacetylase 2, 17.5 µM; in data set [2], 1.6 µM.
For `CCCc1nn(C)c2c(=O)[nH]c(-c3cc(CN4CCC(C(=O)NO)CC4)ccc3OCC)nc12`, in that order: 0.207 µM, 7.62 µM, above 20 µM and 9.64 µM.
As for `CCCc1nn(C)c2c(=O)[nH]c(-c3cc(-c4ccc(C(=O)NO)cn4)ccc3OCC)nc12`, the selectivity ratio in data set [3] is below 0.4. The IC50 worked out at 0.004 µM in data set [1], 0.354 µM on Histone deacetylase 1, 1.87 µM at Histone deacetylase 2 and 0.079 µM in data set [2]. Further, in data set [4], the Papp at 18 h, 50 µM was determined as 0.92 ×10⁻⁶ cm/s.
For `CCCc1nn(C)c2c(=O)[nH]c(-c3cc(Cc4ccc(/C=C/C(=O)NO)cc4)ccc3OCC)nc12`, the IC50 in data set [1] is 0.122 µM; at Histone deacetylase 1 it was 1.53 µM; at Histone deacetylase 2, above 20 µM; in data set [2], 1.79 µM.
Regarding `CCCc1nn(C)c2c(=O)[nH]c(-c3cc(-c4ccc(C(=O)NO)o4)ccc3OCC)nc12`, the IC50 in data set [1] was 0.005 µM; at Histone deacetylase 1, above 20 µM; at Histone deacetylase 2, above 20 µM; in data set [2], 5.57 µM.
Consider `CCCc1nn(C)c2c(=O)[nH]c(-c3cc(CC(=O)NO)ccc3OCC)nc12`, for which the IC50 was 0.019 µM in data set [1], above 20 µM at Histone deacetylase 1, above 20 µM at Histone deacetylase 2 and above 20 µM in data set [2].
Turning to `CCCc1nn(C)c2c(=O)[nH]c(-c3cc(CC4CCN(CCC(=O)NO)CC4)ccc3OCC)nc12`, the IC50 in data set [1] was 0.057 µM; at Histone deacetylase 1 it was above 20 µM; at Histone deacetylase 2 it was above 20 µM; in data set [2], above 20 µM.
Regarding `CCCc1nn(C)c2c(=O)[nH]c(-c3cc(NCC4CCN(c5ncc(C(=O)NO)cn5)CC4)ccc3OCC)nc12`, the IC50 in data set [1] is 0.017 µM; at Histone deacetylase 1, 0.118 µM; on Histone deacetylase 2, 0.712 µM; in data set [2], 0.709 µM. Also, the Ratio pIC50 in data set [5] was above 0.6.
Turning to `CCCc1nn(C)c2c(=O)[nH]c(-c3cc(NCCC(=O)NO)ccc3OCC)nc12`, the concentration for half-maximal inhibition (IC50) is 0.044 µM in data set [1], 7.08 µM at Histone deacetylase 1, above 20 µM on Histone deacetylase 2 and 10.4 µM in data set [2].
For `CCCc1nn(C)c2c(=O)[nH]c(-c3cc(S(=O)(=O)N4CCN(C)CC4)ccc3OCC)nc12`, in data set [6], the CC50 at 72 h was above 100 µM. In addition, the Papp at 18 h, 50 µM in data set [4] is 2.75 ×10⁻⁶ cm/s.
With `CCCc1nn(C)c2c(=O)[nH]c(-c3cc(NC4CCC(C(=O)NO)CC4)ccc3OCC)nc12` (stereo not given), the IC50 in data set [1] is 0.022 µM; at Histone deacetylase 1, 5.98 µM; at Histone deacetylase 2 it was above 20 µM; in data set [2] it was 12.7 µM.
The matching figures for `CCCc1nn(C)c2c(=O)[nH]c(-c3cc(N4CCC5(CCC(C(=O)NO)C5)CC4)ccc3OCC)nc12` (stereo not given): 0.012 µM, 12.9 µM, above 20 µM and 4.34 µM.
Regarding `CCCc1nn(C)c2c(=O)[nH]c(-c3cc(C4CC4C(=O)NO)ccc3OCC)nc12` (stereo not given), the IC50 in data set [1] was 0.02 µM; at Histone deacetylase 1 it was 8.75 µM; on Histone deacetylase 2 it was above 20 µM; in data set [2], 5.37 µM.
For the molecule `CCCc1nn(C)c2c(=O)[nH]c(-c3cc(Oc4ccc(C(=O)NO)cc4)ccc3OCC)nc12`, the selectivity ratio in data set [3] is below 0.4. In addition, the IC50 in data set [1] came out at 0.023 µM; on Histone deacetylase 1 it was 0.566 µM; at Histone deacetylase 2, 2.25 µM; in data set [2] it was 0.196 µM. The Papp at 18 h, 50 µM in data set [4] came to 3.68 ×10⁻⁶ cm/s.
For `CCCc1nn(C)c2c(=O)[nH]c(-c3cc(N4CCCC5(CCC(C(=O)NO)CC5)C4)ccc3OCC)nc12` (stereo not given), the IC50 in data set [1] was 0.04 µM; on Histone deacetylase 1 it was 9.27 µM; on Histone deacetylase 2, above 20 µM; in data set [2] it was 10.1 µM.
For `CCCc1nn(C)c2c(=O)[nH]c(-c3cc(CN4CC(C(=O)NO)C4)ccc3OCC)nc12`, in that order: 0.303 µM, above 20 µM, above 20 µM and above 10 µM.
For `CCCc1nn(C)c2c(=O)[nH]c(-c3cc(S(=O)(=O)N4CCC(CCC(=O)NO)CC4)ccc3OCC)nc12`, in that order: 0.0005 µM, 0.406 µM, 1.94 µM and 0.087 µM.
For `CCCc1nn(C)c2c(=O)[nH]c(-c3cc(S(=O)(=O)N4CCN(CCC(=O)NO)CC4)ccc3OCC)nc12`, the IC50 is 0.003 µM in data set [1], 10.5 µM at Histone deacetylase 1, above 20 µM on Histone deacetylase 2 and 2.36 µM in data set [2].
For the molecule `CCCc1nn(C)c2c(=O)[nH]c(-c3cc(-c4ccc(C(=O)NO)nc4)ccc3OCC)nc12`, the selectivity ratio in data set [3] is below 0.4. Moreover, the 50% inhibitory concentration (IC50) in data set [1] is 0.004 µM; on Histone deacetylase 1 it was 2.36 µM; on Histone deacetylase 2 it was above 20 µM; in data set [2], 0.861 µM. In addition, in data set [4], the Papp at 18 h, 50 µM was found to be 1.52 ×10⁻⁶ cm/s.
For the molecule `CCCc1nn(C)c2c(=O)[nH]c(-c3cc(OC4CCC(C(=O)NO)CC4)ccc3OCC)nc12` (stereo not given), the IC50 was 0.011 µM in data set [1], 2.44 µM at Histone deacetylase 1, 9.83 µM at Histone deacetylase 2 and 2.33 µM in data set [2].
Regarding `CCCc1nn(C)c2c(=O)[nH]c(-c3cc(S(=O)(=O)N4CCN(CCCC(=O)NO)CC4)ccc3OCC)nc12`, the IC50 in data set [1] was determined as 0.002 µM; at Histone deacetylase 1, 1.1 µM; on Histone deacetylase 2, 4.64 µM; in data set [2], 0.36 µM.
For `CCCc1nn(C)c2c(=O)[nH]c(-c3cc(C(=O)NO)ccc3OCC)nc12`, in that order: 0.005 µM, 6.42 µM, above 20 µM and above 20 µM.
For the molecule `CCCc1nn(C)c2c(=O)[nH]c(-c3cc(N4CCC(CCC(=O)NO)CC4)ccc3OCC)nc12`, the IC50 in data set [1] turned out to be 0.024 µM; at Histone deacetylase 1 it was 0.603 µM; on Histone deacetylase 2, 2.03 µM; in data set [2] it was 1.06 µM.
For `CCCc1nn(C)c2c(=O)[nH]c(-c3cc(CCC(=O)NO)ccc3OCC)nc12`, in that order: 0.046 µM, 4.81 µM, above 20 µM and 2.12 µM.
On to `CCCc1nn(C)c2c(=O)[nH]c(-c3cc(N4CCC5(CCN(c6ncc(C(=O)NO)cn6)CC5)C4)ccc3OCC)nc12`, for which the IC50 in data set [1] worked out at 0.074 µM; at Histone deacetylase 1, 0.443 µM; at Histone deacetylase 2, 1.85 µM; in data set [2] it was 1.9 µM. For the same molecule, the Ratio pIC50 in data set [5] was above 0.6.
Take `CCCc1nn(C)c2c(=O)[nH]c(-c3cc(C4CCC(CC(=O)NO)CC4)ccc3OCC)nc12` (stereo not given): the IC50 was 0.07 µM in data set [1], 6.91 µM at Histone deacetylase 1, above 20 µM at Histone deacetylase 2 and 5.13 µM in data set [2].
